{"source": "paper PMC6457116", "about": "(ACS chemical biology, 2018)", "test_system": "IMR-90 human lung fibroblasts", "test": "Mammalian cell viability, Cell Titer Glo", "assay_type": "cell-based", "settings": "1 μg mL^−1 doxorubicin", "summary_of_the_method": "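IMR-90 fibroblasts from ATCC, grown in EMEM with 10% FBS and Pen-Strep at 37 °C, 5% CO2, split 1:3 at confluence. Seeded 20,000 cells/well and left overnight to adhere. Then treated 24 h or 48 h with 50 μM test compound (0.5% DMSO), 0.5% DMSO, 10% DMSO or doxorubicin hydrochloride (given as 1 μg mL−1 and 1.7 μM). CellTiter-Glo ATP luminescence, no-cell background. Percent death versus 0.5% DMSO.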"}
{"compound": "COc1cccc2c1C(=O)c1c(O)c3c(c(O)c1C2=O)C[C@@](O)(C(=O)CO)C[C@@H]3O[C@H]1C[C@H](N)[C@H](O)[C@H](C)O1", "note": "[doxorubicin]", "values": [{"measurement": "cells dead", "setting": "24 h", "result": 50, "unit": "%"}, {"measurement": "cell death (in words)", "setting": "48 h", "result": "near complete cell death"}]}
